Most compounds without a hit are left out; they make up all but 2.6% or so of the library.
Wnt act = Wnt/beta-catenin pathway activators, primary screen, cell-based, plate reader, single point; Wnt/beta-catenin reporter cell assay, activator; activation, % at 9.35 µM; 300,000 compounds, 1.2% hits; in the data active = activation above about 30%, passing the limit was not always enough; inconclusive = no clear call, values can overlap the other calls;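 also: 0% = neutral control wells and 100% = positive control wells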
esBAF inh = Bmi1 luciferase reporter increase in mESCs, primary screen, esBAF inhibitor project, mouse ES cells, Bmi1 luciferase knock-in, single point | 24 h; 100% = twice the neutral-well signal | reporter increase, % at 12.5 µM | 350,000 compounds, 2% hits; in the data active = activation above about 40%; inconclusive = no clear call, values can overlap the other calls;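 also: 0% = median of the plate's neutral control wells and 100% = double that signal; a rise in the Bmi1 reporter signal indicates esBAF inhibition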
MITF act = activators of MITF-driven TRPM1 promoter reporter, primary screen, cell-based, SK-MEL-5, luciferase, single point | SK-MEL-5 TRPM1-promoter luciferase, 24 h; % of positive control, neutral wells = 0 | activation, % at 12.5 µM | 300,000 compounds, 0.75% hits | AID 588334, 2011;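 active = mean activation of at least 80% with every replicate also reaching 80%; inconclusive = mean reaches 80% but some replicate falls short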;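 also: 0% = neutral control wells and 100% = parthenolide positive control wells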
Vif imaging = HIV Vif self-association inhibitors, primary screen, imaging, HEK293T, single point; HEK293T cells, Vif self-association by quenched fluorescence, 24 h; inhibition, % at 7.49 µM; 340,000 compounds, 0.35% hits; AID 602346, 2012; in the data active = inhibition above about 50%, passing the limit was not always enough; inconclusive = no clear call, values can overlap the other calls; inactive = below about 31%
XiGFP reactiv = activators of inactive X chromosome reactivation, primary screen, imaging, XiGFP fibroblasts, GFP high-content imaging, set 2. XiGFP mouse fibroblasts, % GFP-positive cells imaging, 3 d; cells co-treated with 5-aza-dC sensitizer; scaled so ellipticine positive control = 100%. activation, % at 7.58 µM. 360,000 compounds, 0.055% hits;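 active = mean normalized replicate activation at least 10% and every replicate at or above 10%; inconclusive = only one of the two criteria met; inactive = mean below 10% and not all replicates reach 10%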;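 also: 0% = median of on-plate neutral control wells and 100% = ellipticine 6 µM median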
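assay system = SV40-immortalized XiGFP fibroblast cells, line 68-5-11 | buffer or medium = DMEM plus 5-aza-dC sensitizer | doses = single-point pinned compound dosing | times = 3-day compound exposure, then 15 min fixation at room temperature | benchmarks = positive control ellipticine, 6 µM final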
* marks the source's active call; other numbers are inactive results.

`O=C(Nc1nc(-c2cccs2)cs1)c1ccc(Cl)cc1` gave MITF act 7 and Vif imaging -14.
Cc1ccc(C(=O)NCC(=O)OCc2csc(-c3ccccc3)n2)cc1 was read as Wnt act 2, MITF act 3, Vif imaging -2 and XiGFP reactiv 0.
Brc1ccc(-c2cn3ccccc3n2)cc1 was read as Wnt act 49*, esBAF inh -23, MITF act 22, Vif imaging -9 and XiGFP reactiv inconclusive.
`CC(C)(C)c1ccc(S(=O)(=O)NCC(=O)Nc2ccc(-c3nc4ccccc4s3)cc2)cc1` gave esBAF inh 53*, MITF act 58 and Vif imaging -9.
For Cc1ccc(C(=O)Nc2ccc(S(=O)(=O)N3CCOCC3)cc2)cc1Br the results were Wnt act 41*, Vif imaging -2 and XiGFP reactiv 0.
For Cc1cccc(C2Nc3ccccc3C(=O)N2c2ccccc2)n1 (stereo not drawn) the results were Wnt act 0, esBAF inh 2, MITF act -9 and Vif imaging -4.
For O=C(c1ccncc1)N1CC2(C1)[C@H](c1ccccc1)[C@H](CO)N2C(=O)c1ccncc1 the results were XiGFP reactiv 0.
Screening COc1ccc(Cc2nc3ccc(C(=O)NC(C)C)cc3o2)cc1 returned Wnt act 27, esBAF inh 51*, Vif imaging -1 and XiGFP reactiv 0.
CCn1nc(C(=O)NNC(=O)c2ccc(OC(F)F)cc2)c2ccccc2c1=O was read as Wnt act -1, esBAF inh -5, MITF act -7, Vif imaging -1 and XiGFP reactiv 0.
CCC(C)Cn1cnc2c(SCc3ccccn3)nc(N)nc21 (stereo not drawn) was read as Wnt act 2, MITF act 5, Vif imaging -10 and XiGFP reactiv 0.
For CCOc1ccccc1NC(=O)CN1C(=O)CSC(C)C1=O (stereo not drawn) the results were Wnt act -1, MITF act -6, Vif imaging 6 and XiGFP reactiv 0.
For Cc1cccc(Nc2nc3c(s2)CCCC3)c1 the results were Wnt act 65*, MITF act 103*, Vif imaging 2 and XiGFP reactiv 0.
O=C1S/C(=C/c2ccc(N3CCOCC3)o2)C(=O)N1Cc1c(F)cccc1Cl was read as esBAF inh -8 and Vif imaging active.
COc1ccccc1NC(=O)C(=O)Nc1ccccn1 was read as Wnt act 36*, esBAF inh 35, MITF act 47 and Vif imaging -2.
For O=C(CSc1nnc(-c2cccs2)o1)c1cccs1 the results were esBAF inh 104*, MITF act inconclusive and Vif imaging -3.
CCOC(=O)c1cnc2c(ccc3ccccc32)c1N was read as Wnt act 10, esBAF inh 45*, Vif imaging -4 and XiGFP reactiv 0.
`O/N=C(/CCc1ccccc1)c1ccc2c(c1)OCCO2` gave Wnt act 9, esBAF inh 46*, MITF act 92*, Vif imaging -1 and XiGFP reactiv 0.
Screening Cc1ccc(NC(=S)NC2CCCC2)cc1C returned Wnt act 12, MITF act 29, Vif imaging -1 and XiGFP reactiv 0.
O=C(NC1CCCC1)[C@@H]1[C@@H](CO)[C@@H]2Cn3c(ccc(-c4ccccc4)c3=O)[C@H]1N2 was read as XiGFP reactiv 0.
`C[C@@H]1CN([C@H](C)CO)C(=O)Cc2cc(NS(=O)(=O)c3cn(C)cn3)ccc2O[C@H]1CN(C)CC1CC1` gave esBAF inh -2 and XiGFP reactiv -1.
Screening Cc1c(/C=N/Nc2ccc(C(=O)O)cc2)c2ccccc2n1C returned Wnt act 2, esBAF inh 67*, MITF act 90*, Vif imaging -2 and XiGFP reactiv 0.
For COCCSc1nnc(NC(=O)c2ccc3c(c2)OCO3)s1 the results were Wnt act 47*, MITF act 38, Vif imaging -2 and XiGFP reactiv 0.
For Cc1ccc([N+](=O)[O-])cc1-c1ccc(/C=C(\C#N)c2[nH]nc(N)c2C#N)o1 the results were Wnt act inconclusive, esBAF inh 83*, MITF act 43, Vif imaging 2 and XiGFP reactiv 0.
For Cn1nc(-c2ccc(Cl)cc2)cc1NC(=O)CC(C)(C)CC(=O)O the results were Wnt act 41*, Vif imaging -3 and XiGFP reactiv 0.
Screening O=C(NCC[C@H]1CC[C@@H](NC(=O)c2ccccc2F)[C@@H](CO)O1)c1ccc2c(c1)OCO2 returned esBAF inh 2 and XiGFP reactiv 0.
Screening C[C@@H]1CN([C@@H](C)CO)C(=O)c2cc(NC(=O)Cc3cn(C)c4ccccc34)ccc2O[C@@H]1CN(C)Cc1ccc(C(=O)O)cc1 returned esBAF inh 2 and XiGFP reactiv -1.
For O=C(C1CC1)N1C[C@@H]2[C@H](c3ccccc31)[C@@H](CO)N2C(=O)c1ccccn1 the results were esBAF inh -4 and XiGFP reactiv 0.
For O=C(NCc1ccccc1)c1cc(C2CCCN(C(=O)c3cccs3)C2)on1 (stereo not drawn) the results were Wnt act -2, esBAF inh 1, Vif imaging 6 and XiGFP reactiv 0.
For Cc1cc(C)c2nc(N3CCN(C(=O)c4ccco4)CC3)sc2c1 the results were Wnt act -21, esBAF inh 54*, MITF act 91*, Vif imaging -1 and XiGFP reactiv 0.
For CNC(=O)C[C@@H]1CC[C@@H]2[C@@H](COc3ccc(NS(=O)(=O)c4ccccc4C)cc3C(=O)N2C)O1 the results were esBAF inh -3 and XiGFP reactiv 0.
`CC(C)(C)C(=O)Nc1nc(-c2ccccc2)ns1` gave esBAF inh 49* and Vif imaging -21.
For COC(=O)N/N=C/c1cccc(OC(=O)c2ccc3c(c2)OCO3)c1 the results were Wnt act -1, esBAF inh 5, Vif imaging 4 and XiGFP reactiv 0.
CCCC(=O)Nc1sc(C)c(-c2ccc(OC)cc2)c1C#N was read as MITF act -2, Vif imaging 3 and XiGFP reactiv 0.
